Results taken from ChEMBL document CHEMBL4196168 (J Med Chem, 2018).
Calls of active or inactive are those of the source. The calls are words filed in the database; no cut-off is given here.

Tests used:
[1] = biological target: Transthyretin (Homo sapiens) (UniProt P02766); test: Binding affinity to transthyretin (unknown origin) assessed as free energy changes by ITC method
[2] = biological target: Transthyretin (Homo sapiens) (UniProt P02766); test: Binding affinity to transthyretin (unknown origin) assessed as free enthalpy changes by ITC method
[3] = biological target: Transthyretin (Homo sapiens) (UniProt P02766); test: Binding affinity to transthyretin (unknown origin) assessed as free TdeltaS changes by ITC method
[4] = biological target: Transthyretin (Homo sapiens) (UniProt P02766); test: Binding affinity to transthyretin (unknown origin) in pH 7.4 PBS buffer assessed as protein occupancy at 1:1 compound to TTR ratio by fluorescent probe exclusion assay
[5] = biological target: Transthyretin (Homo sapiens) (UniProt P02766); test: Binding affinity to transthyretin in human serum assessed as protein stabilization at 2:1 compound to TTR ratio after 72 hrs by Western blot
[6] = biological target: Transthyretin (Homo sapiens) (UniProt P02766); test: Binding affinity to transthyretin in human serum assessed as protein occupancy at 2:1 compound to TTR ratio by fluorescent probe exclusion assay
[7] = Cmax in human at 250 mg bid; assay type: ADME, organism-based; set-up: dose 250 mg; details: in vivo
[8] = biological target: Transthyretin (Homo sapiens) (UniProt P02766); details: 20 uM
[9] = biological target: T1, Transthyretin (Canis lupus familiaris) (UniProt A0A8I3NFK0); test: Binding affinity to transthyretin in dog serum assessed as protein stabilization at 10 uM by Western blot
Procedure, shortened: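 Pooled dog serum with compound (10 μM) or DMSO acidified in acetate buffer pH 4.0 for 0 and 72 h, glutaraldehyde crosslinked, SDS-PAGE, immunoblotted with anti-TTR antiserum (1:2,000); tetramer band intensity expressed relative to DMSO control at 0 hr; mean ± SD, n = 3.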

Albumin [10] = biological target: T2, Albumin (Homo sapiens, UniProt P02768); test: Binding affinity to human serum albumin; assay type: ADME
T2 sequence (P02768 whole entry): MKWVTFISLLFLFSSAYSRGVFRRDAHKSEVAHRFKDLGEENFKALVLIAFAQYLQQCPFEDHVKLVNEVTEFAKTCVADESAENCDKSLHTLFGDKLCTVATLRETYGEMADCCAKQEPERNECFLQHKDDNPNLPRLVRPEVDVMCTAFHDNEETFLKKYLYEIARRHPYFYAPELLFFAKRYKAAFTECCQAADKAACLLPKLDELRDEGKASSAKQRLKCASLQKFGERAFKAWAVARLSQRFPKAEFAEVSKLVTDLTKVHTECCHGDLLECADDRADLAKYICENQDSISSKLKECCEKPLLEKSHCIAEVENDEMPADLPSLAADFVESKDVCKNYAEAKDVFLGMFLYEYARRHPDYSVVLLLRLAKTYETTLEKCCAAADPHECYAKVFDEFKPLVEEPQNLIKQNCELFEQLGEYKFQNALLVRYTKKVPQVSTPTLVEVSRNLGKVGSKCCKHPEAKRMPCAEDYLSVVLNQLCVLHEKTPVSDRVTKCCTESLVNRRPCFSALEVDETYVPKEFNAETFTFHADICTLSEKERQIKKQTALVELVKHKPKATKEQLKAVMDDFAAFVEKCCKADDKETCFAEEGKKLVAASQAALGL

[11] = Cmax in human at 80 mg qd; assay type: ADME, organism-based; set-up: dose 80 mg; details: in vivo
Albumin [12] = biological target: T2, Albumin; test: Binding affinity to human serum albumin assessed as compound level bound to protein at 30 uM measured immediately after gel filtration; assay type: ADME; details: isolated protein
Procedure, shortened: (§1)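 Compound (30 μM) preincubated 1 hr at 37 °C with purified human serum albumin (600 μM) in 10 mM sodium phosphate, 100 mM KCl, 1 mM EDTA, pH 7.6; gel filtration, then dialysis against buffer 24 hr at room temperature; albumin-bound compound quantified by HPLC at time zero and after dialysis; mean ± SD, n = 3.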

Albumin [13] = biological target: T2, Albumin; test: Binding affinity to human serum albumin assessed as compound level bound to protein at 30 uM measured 124 hrs after dialysis; assay type: ADME; details: isolated protein, 24 h, in the assay text read “24 hrs” for “124 hrs”; procedure, shortened: as §1
[14] = biological target: T1, Transthyretin (Canis lupus familiaris); test: Binding affinity to transthyretin in dog serum assessed as protein occupancy at 10 uM by fluorescent probe exclusion assay
Procedure, shortened: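 Pooled commercial beagle dog serum (TTR 4.6 μM) with compound (10 μM, from DMSO stock) and FPE probe (final 3.6 μM); fluorescence ex 328/em 384 nm read for 6 hr at rt; % occupancy at 3 hr versus probe-alone DMSO control; mean ± SD, n = 4.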

[15] = biological target: Transthyretin (Homo sapiens) (UniProt P02766); details: 10 uM
[16] = biological target: Transthyretin (Homo sapiens) (UniProt P02766); details: 10 uM; remark: listed apart in the source
[17] = biological target: Transthyretin (Homo sapiens) (UniProt P02766); details: 10 uM; remark: listed apart in the source
[18] = biological target: Transthyretin (Homo sapiens) (UniProt P02766); details: 10 uM; remark: listed apart in the source
[19] = biological target: Transthyretin (Homo sapiens) (UniProt P02766); details: 10 uM; remark: listed apart in the source
[20] = biological target: Transthyretin (Homo sapiens) (UniProt P02766); test: Binding affinity to transthyretin (unknown origin) in human serum assessed as protein occupancy at 200 uM by fluorescent probe exclusion assay
Albumin [21] = biological target: T2, Albumin; test: Binding affinity to human serum albumin by ITC method; assay type: ADME
Canis familiaris [22] = test: In-vivo binding affinity to transthyretin in beagle dog serum assessed as protein occupancy at 50 to 200 mg/kg/day dosed daily via oral gavage for 7 days by fluorescent probe exclusion assay; assay type: functional, organism-based; details: Canis lupus familiaris
Procedure, shortened: (§2)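 Male and female beagle dogs gavaged daily 7 days with vehicle (6M/6F) or compound in 0.5% methylcellulose at 50 (2M/2F), 100 (2M/2F) or 200 mg/kg (6M/6F); jugular serum taken pre-dose day 1, pre-dose day 7 and 1 hr post-dose day 7; TTR occupancy by serum FPE assay, read at 3 hr.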

Canis familiaris [23] = test: In-vivo binding affinity to transthyretin in beagle dog serum assessed as protein occupancy measured on day 7 at 50 to 200 mg/kg/day dosed daily via oral gavage for 7 days by fluorescent probe exclusion assay; assay type: functional, Canis lupus familiaris; procedure, shortened: as §2
Canis familiaris [24] = test: In-vivo binding affinity to transthyretin in beagle dog serum assessed as protein occupancy measured at 1 hr post dose on day 7 at 50 to 200 mg/kg/day dosed daily via oral gavage for 7 days by fluorescent probe exclusion assay; assay type: functional, Canis lupus familiaris; procedure, shortened: as §2
Canis familiaris [25] = test: In-vivo binding affinity to transthyretin in beagle dog serum assessed as protein occupancy 20 mg/kg/day […] dosed as single administration via oral gavage; assay type: functional, organism-based; details: Canis lupus familiaris
Procedure, shortened: (§3)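 Beagle dogs (2M/2F per group) received one oral gavage dose of 5 or 20 mg/kg in 0.5% methylcellulose; serum collected pre-dose and at 2, 4, 6, 8, 12, 24 hr; compound level by LCMS and TTR occupancy by FPE assay in serum (probe plus DMSO added).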

Canis familiaris [26] = test: In-vivo binding affinity to transthyretin in beagle dog serum assessed as protein occupancy 5 mg/kg/day […] dosed as single administration via oral gavage; assay type: functional, organism-based; details: Canis lupus familiaris; procedure, shortened: as §3

Cc1n[nH]c(C)c1CCCOc1cc(C(=O)O)ccc1I
deltaG [1]: -9.61 kcal/mol | deltaH [2]: -9.82 kcal/mol | TdeltaS [3]: -0.21 kcal/mol | Occ [4]: 58.3% | Activity [5]: 86.7% | Occ [6]: 75.9%

COC(=O)c1ccc(F)c(OCCCc2c(C)n[nH]c2C)c1
deltaG [1]: -8.99 kcal/mol | deltaH [2]: -6.49 kcal/mol | TdeltaS [3]: 2.5 kcal/mol | Occ [4]: 38.5% | Activity [5]: 70.4% | Occ [6]: 63.2%

CCc1n[nH]c(CC)c1CCCOc1cc(C(=O)O)ccc1F
deltaG [1]: -8.1 kcal/mol | deltaH [2]: -2.1 kcal/mol | TdeltaS [3]: 6 kcal/mol | Occ [4]: 17.2% | Activity [5]: 23.2% | Occ [6]: 20.8%

Cc1nn(C)c(C)c1CCCOc1cc(C(=O)O)ccc1F
deltaG [1]: -9 kcal/mol | deltaH [2]: -4.73 kcal/mol | TdeltaS [3]: 4.27 kcal/mol | Occ [4]: 29.7% | Activity [5]: 32.1% | Occ [6]: 43%

O=C(O)c1cc(-c2ccc(F)cc2F)ccc1O [DIFLUNISAL]
deltaH [2]: -8.38 kcal/mol | TdeltaS [3]: 0.34 kcal/mol | Occ [4]: 28.7% | Cmax [7]: 200 µM | Occ [8]: 65%

O=C(O)c1ccc2nc(-c3cc(Cl)cc(Cl)c3)oc2c1
Activity [9]: Active | Kd (Albumin [10]): 2.5 µM | deltaH [2]: -5 kcal/mol | TdeltaS [3]: 6.39 kcal/mol | Occ [4]: 49.9% | Activity [5]: 41.5% | Cmax [11]: 20 µM | PB (Albumin [12]): 24.1 µM | PB (Albumin [13]): 18.8 µM | Activity [14]: Active | Occ [15]: 68.2% | Occ [16]: 41.5% | Occ [17]: Active | Occ [18]: Active | Occ [19]: Active | Occ [20]: 65% | Occ [6]: 49%

Cc1n[nH]c(C)c1CCCOc1cc(C(=O)O)ccc1F [ACORAMIDIS]
Activity [9]: Active | Kd (Albumin [21]): 8 µM | PB (Albumin [12]): 18.3 µM | PB (Albumin [13]): 7.8 µM | Activity [14]: Active | Activity (Canis familiaris [22]): Dose-dependent effect | Occ (Canis familiaris [23]): 81 - 94% | Occ (Canis familiaris [24]): >97% | Activity (Canis familiaris [25]): Active | Activity (Canis familiaris [26]): Active
